Measured values: ChEMBL document CHEMBL3351678, “Benzoquinones as inhibitors of botulinum neurotoxin serotype A” (Bioorg Med Chem, 2014)
Active and inactive are the calls of the source. The rule behind the calls is not given here.

Tests used:
[1] = Glutathione reactivity at 1 mM in presence of 1 mM glutathione containing PBS and 1 mM EDTA buffer at pH 7.4 assessed as remaining GSH level after 30 mins by spectrophotometry by Ellman's method
In short: (§1)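 Compound (1 mM) incubated with glutathione (1 mM) in PBS + 1 mM EDTA, pH 7.4. At each time point, an aliquot was diluted 1:10 into 4 mg/mL DTNB and absorbance read at 412 nm. Compound blanks included. Free GSH quantified against a 0–1.25 mM GSH standard curve and expressed as % remaining.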

[2] = target: Botulinum neurotoxin type A (Clostridium botulinum) (UniProt P0DPI0); test: Inhibition of recombinant Clostridium botulinum neurotoxin serotype A light chain assessed as Kinact to KI ratio at 50 uM after 1.5 hrs by SNAPtide FRET based assay
[3] = Glutathione reactivity at 1 mM in presence of 1 mM glutathione containing PBS and 1 mM EDTA buffer at pH 7.4 assessed as remaining GSH level after 10 seconds by spectrophotometry by Ellman's method; in short: as §1
[4] = target: T1, Botulinum neurotoxin type A (Clostridium botulinum, UniProt P0DPI0); test: Competitive inhibition of recombinant Clostridium botulinum neurotoxin serotype A light chain assessed as [13C]-labeled 9-mer cleavage product formation using 66-mer substrate after 25 mins by LC-MS method
In short: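 66-mer SNAP-25 substrate (5 µM) cleaved by recombinant BoNT/A LC (0.8 nM) in 40 mM HEPES pH 7.4 for 25 min. Quenched with 20% TFA. 13C-labelled 9-mer internal standard added, and cleavage product quantified by LCMS relative to it. IC50 derived from initial velocities using the rearranged IC50 equation.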

[5] = target: Botulinum neurotoxin type A (Clostridium botulinum) (UniProt P0DPI0); test: Time dependent inhibition of recombinant Clostridium botulinum neurotoxin serotype A light chain assessed as Kinact to KI ratio at 200 uM by SNAPtide FRET based assay
In short: (§2)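 Recombinant 425-residue BoNT/A light chain (18.5 nM) with 5 µM SNAPtide FRET substrate in 40 mM HEPES, 0.1% Triton X-100, pH 7.4. Inhibitor is present with enzyme and substrate, without preincubation, across a range of concentrations.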

[6] = target: Botulinum neurotoxin type A (Clostridium botulinum) (UniProt P0DPI0); test: Irreversible inhibition of recombinant Clostridium botulinum neurotoxin serotype A light chain assessed as Kinact to KI ratio after 1.5 hrs by SNAPtide FRET based assay
[7] = target: T1, Botulinum neurotoxin type A; test: Competitive inhibition of recombinant Clostridium botulinum neurotoxin serotype A light chain assessed as reduction in benzoquinone-mediated BoNT/A inactivation by SNAPtide FRET based assay
[8] = target: T1, Botulinum neurotoxin type A; test: Competitive inhibition of recombinant Clostridium botulinum neurotoxin serotype A light chain assessed as reduction in initial rates of BoNT/A LC activity by SNAPtide FRET based assay
In short: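 Recombinant 425-aa BoNT/A LC (18.5 nM) and SNAPtide (5 µM) in 40 mM HEPES + 0.1% Triton X-100, pH 7.4. Cleavage read by fluorescence. Velocities fitted to V = Vcontrol/(1 + [I]/IC50) to give IC50.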

[9] = Glutathione reactivity at 1 mM in presence of 1 mM glutathione containing PBS and 1 mM EDTA buffer at pH 7.4 assessed as remaining GSH level after 1 hr by spectrophotometry by Ellman's method; in short: as §1
[10] = Glutathione reactivity at 1 mM in presence of 1 mM glutathione containing PBS and 1 mM EDTA buffer at pH 7.4 assessed as second order rate constant by spectrophotometry by Ellman's method
In short: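 Compound and glutathione (1 mM each) in PBS + 1 mM EDTA, pH 7.4. Free thiol followed over time by 1:10 dilution into 4 mg/mL DTNB, A412, with compound blanks and a GSH standard curve. Second-order kGSH of Michael adduct formation derived from 1/[GSH] − 1 = 2kGSH·t.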

[11] = target: Botulinum neurotoxin type A (Clostridium botulinum) (UniProt P0DPI0); test: Time dependent inhibition of recombinant Clostridium botulinum neurotoxin serotype A light chain assessed as Kinact to KI ratio after 1.5 hrs by SNAPtide FRET based assay; in short: as §2
[12] = target: Botulinum neurotoxin type A (Clostridium botulinum) (UniProt P0DPI0); test: Inhibition of recombinant Clostridium botulinum neurotoxin serotype A light chain assessed as [13C]-labeled 9-mer cleavage product formation at 50 uM using 66-mer substrate after 25 mins by LC-MS method
In short: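 Inhibitors at 50 µM with recombinant BoNT/A LC (0.8 nM) and 66-mer substrate (5 µM) in 40 mM HEPES pH 7.4. Cleavage ran 25 min, then quenched with 20% TFA. 9-mer product quantified by LCMS against a 13C-labelled 9-mer internal standard.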

[13] = target: T1, Botulinum neurotoxin type A; test: Competitive inhibition of Clostridium botulinum neurotoxin serotype A light chain

T1 sequence (P0DPI0 2-448 limits assumed): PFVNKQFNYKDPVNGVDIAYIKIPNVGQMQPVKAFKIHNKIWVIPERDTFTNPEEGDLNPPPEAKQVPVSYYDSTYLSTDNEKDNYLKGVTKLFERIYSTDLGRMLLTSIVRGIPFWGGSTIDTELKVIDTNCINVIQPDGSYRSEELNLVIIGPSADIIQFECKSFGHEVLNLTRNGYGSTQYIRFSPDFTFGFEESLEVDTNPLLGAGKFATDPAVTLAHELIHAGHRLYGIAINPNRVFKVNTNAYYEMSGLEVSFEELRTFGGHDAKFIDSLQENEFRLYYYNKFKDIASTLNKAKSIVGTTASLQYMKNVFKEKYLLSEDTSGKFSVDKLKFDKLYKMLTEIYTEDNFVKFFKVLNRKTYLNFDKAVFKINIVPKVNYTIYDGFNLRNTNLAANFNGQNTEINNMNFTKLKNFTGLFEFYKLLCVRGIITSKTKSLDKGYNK
Chain of Botulinum neurotoxin type A (Clostridium botulinum) (P0DPI0 2-448 limits assumed): as above

Structure (SMILES)	Activity [1] [%]	Activity [3] [%]	Ratio [2] [M⁻¹ s⁻¹]	IC50 ([4]; read-out: IC50) [µM]	further results
CC1=CC(=O)C=C(C)C1=O	0	22			inhibition [2]: inactive
CC1=CC(=O)C(C(C)C)=CC1=O			0.38		
COc1ccc(OC)c(Cn2cnc(C(=O)NCc3ccc(-c4ccccc4)cc3)n2)c1				40	
COc1ccc(OC)c(Nc2cccc(C(=O)NCc3ccc(Oc4ccccc4)cc3)n2)c1				200	
O=C1C=CC(=O)C(Nc2cccc(C(=O)NCc3ccc(Oc4ccccc4)cc3)n2)=C1			1.7	2.3	
COC1=CC(=O)C=C(OC)C1=O	0	45			inhibition [2]: inactive
O=C(NCc1ccc(Oc2ccccc2)cc1)c1ccccn1				570	
Cc1ccc(C2=CC(=O)c3ccccc3C2=O)cc1			0.91		
O=C1C=CC(=O)C(c2ccc(I)cc2)=C1			10		
CC1=CC(=O)c2ccccc2C1=O			1.1		
O=C1C=CC(=O)C(c2ccccc2)=C1	8	21	9.7		
O=C1C=CC(=O)c2c(O)cccc21	32	44	5.3		Ratio [5]: 3.35 M⁻¹ s⁻¹; Ratio [6]: 3.71 M⁻¹ s⁻¹
O=C(NCc1ccc(-c2ccccc2)cc1)c1nc[nH]n1				210	
O=C1C=CC(=O)C(Cl)=C1			51		
NCC(=O)Nc1ccc(Oc2ccccc2)cc1				120	IC50 [7]: 258 µM; IC50 [8]: 163 µM
NCC(=O)NCc1ccc(-c2ccccc2)cc1				160	
CC(=O)Oc1cccc2c1C(=O)C=CC2=O	26	51	4		
COC1=CC(=O)C(OC)=C(c2ccc(C)cc2)C1=O	49	89	0.82		Activity [9]: 35%; K [10]: 0.032 min⁻¹
COC1=C(c2ccc(C)cc2)C(=O)C=CC1=O	19	25	9.5		
CC1=CC(=O)C=CC1=O	5	35	2.5		

Structure (SMILES)	Activity [1] [%]	Activity [3] [%]	Ratio [2] [M⁻¹ s⁻¹]	IC50 ([4]; read-out: IC50) [µM]	further results
O=C1C=CC(=O)C(CCC(=O)O)=C1			1.2		IC50 [4]: Not Active
C[C@]12CC[C@@H]3c4ccc(C5=CC(=O)C=CC5=O)cc4CC[C@H]3[C@@H]1CCC2=O			3.9		
O=C1C=CC(=O)C=C1	6	24	17		Ratio [11]: 11.8 M⁻¹ s⁻¹; inhibition [12]: Active; Ratio [6]: 12.4 M⁻¹ s⁻¹
COC1=CC(=O)C=CC1=O			4.1		
O=C1C=CC(=O)C(CC(=O)O)=C1			0.56	9.3	
O=C1C=CC(=O)C(CNCC(=O)Nc2cccc(OCc3ccccc3)c2)=C1				18	
NCC(=O)Nc1cccc(OCc2ccccc2)c1				417	
O=C1C=CC(=O)c2cc(O)ccc21	32	71	0.94		Activity [9]: 22%; K [10]: 0.036 min⁻¹; Ratio [6]: 1.17 M⁻¹ s⁻¹
COC1=CC(=O)C(c2ccc(C)cc2)=CC1=O					inhibition [2]: inactive
COC(=O)c1cccc(NC2=CC(=O)C=CC2=O)n1				14	
ONCC12CC3CC(CC(C3)C1)C2					IC50 [7]: 1.5 µM; Ki [13]: 0.46 µM; IC50 [8]: 1.6 µM
O=C1C=CC(=O)c2c(O)ccc(O)c21	39	85	2.2		Activity [9]: 26%; K [10]: 0.025 min⁻¹
O=C1C=CC(=O)C(Cn2cnc(C(=O)NCc3ccc(-c4ccccc4)cc3)n2)=C1				2.5	
O=C1C=CC(=O)c2c(OCc3ccccc3)cccc21	39	57	2		
O=C1C=C(Cl)C(=O)C=C1Cl	0	0	84		
COc1cccc2c1C(=O)C=CC2=O	27	80	0.99		Activity [9]: 14%; K [10]: 0.053 min⁻¹
O=C1C=CC(=O)C(Nc2ccccn2)=C1				97	
COc1ccc(OC)c(CNCC(=O)Nc2cccc(OCc3ccccc3)c2)c1				25	
O=C1C=CC(=O)c2ccccc21	20	47	2		
